These results are taken from paper PMC11651071 (International Journal of Nanomedicine, 2024).

Data set [1] deals with Hela cells. Description: Cell cycle assay. The conditions noted are these: 24 h. In kind it is cell-based. A digest of the protocol:
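HeLa cells (DMEM, 10% FBS) were seeded at 5.5×10^5 cells/well in 6-well plates and treated in DMEM for 24 h. Collected cells were fixed by dropwise 70% ethanol and held at −20°C for 24 h. They were washed twice in chilled PBS, stained with PI buffer for 30 min at room temperature in the dark, and analysed by flow cytometry. Mean ± SD, ≥3 independent experiments.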

Data set [2] deals with Hela cells. As to the kind of experiment: Cell viability assay. It counts as cell-based. Conditions: 24 h. The essentials:
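MTT assay: HeLa cells at 4.5×10^3 cells/well were allowed to adhere for 24 h, then exposed to gradient concentrations for 24, 48 or 72 h, with 0.1% DMSO as negative control. MTT was added for 3.5 h at 37°C, and formazan was dissolved in DMSO and read at 490 nm. Inhibition rate = [1 − (ODsample − ODblank)/(ODcontrol − ODblank)] × 100%. Mean ± SD, ≥3 independent experiments.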

For data set [3], the system named is Hela cells xenograft tumor. Description: In vivo anti-tumor effect, subcutaneous xenograft model using Hela cells. Also noted: species or system nude mice. Conditions: for Body weight of nude mice during treatment: CU, CA7, CA7-LP 50 mg/kg, DDP-INJ 3.5 mg/kg, i.p. every 2 days for 14 days; for Tumor cell infiltration in kidneys and livers (H&E): after treatment. A digest of the protocol:
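Female BALB/c immunodeficient mice (4 w, 15–16 g) received 3.5×10^7 HeLa cells in 100 µL PBS s.c. near the right scapula. At ~100 mm³, mice were randomised into five groups (n = 5): saline, test articles at 50 mg/kg, or cisplatin injection at 3.5 mg/kg. Dosing was i.p. every 2 days for 14 days. Tumour volume (V = 1/2·ab²) and body weight were tracked; tumours were then weighed and organs formalin-fixed for H&E, with tumour Ki67 immunohistochemistry.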

In data set [4] the test system is Hela cells. Description: Cell apoptosis detection. In kind it is cell-based. The conditions noted are these: 24 h.
Data set [5] has as its system Hela cells. As to the kind of experiment: Wound healing assay. In kind it is cell-based. Conditions: 24 h, serum-free DMEM. The essentials: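 Scratch assay: a confluent HeLa monolayer (9×10^5 cells/well, 6-well plates) was scraped with a 200 µL pipette tip and washed twice with PBS. Treatments were added in serum-free DMEM and plates kept at 37°C, 5% CO2. Wound closure was imaged by microscope at 0 and 24 h.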

The mark [6] stands for this setting: 50 mg/kg intraperitoneally every 2 days for 14 days.

Take `COc1cc(/C=C/C(=O)CC(=O)/C=C/c2ccc(O)c(OC)c2)ccc1O` [CU, Curcumin]: the “Proportion of the G2/M phase” value came out at 17.84 ± 1.07% with Hela cells [1] (2.5 μM), 20.46 ± 2.44% in the data set on Hela cells [1] (5 μM) and 22.78 ± 3.60% in the data set on Hela cells [1] (10 μM). For the same compound, the Maximum inhibition rate in the data set on Hela cells [2] was 5.77 ± 2.40%. For the same compound, in data set [3] (setting [6]), the Tumor inhibition rate turned out to be 28.58 ± 8.04%. The Tumor weight in data set [3] (setting [6]) is listed as 0.49 ± 0.06 g. Further, the “Body weight of nude mice during treatment” value in data set [3] is given as “remained stable”. Moreover, in data set [3], the “Tumor cell infiltration in kidneys and livers (H&E)” value is reported as “present in small amounts”. Besides, the values for the Total apoptosis rate in the data set on Hela cells [4] (2.5 μM), in the data set with Hela cells [4] (5 μM) and in the data set on Hela cells [4] (10 μM) were 7.29 ± 1.64%, 11.64 ± 3.19% and 17.60 ± 3.39%, respectively. This compound also registered a Migration rate in the data set with Hela cells [5] of 42.12 ± 3.06%.

`N.N.[Cl][Pt][Cl]` [DDP-INJ, Cisplatin]: the “Change of cell cycle distribution” value in the data set with Hela cells [1] is “increase in the S phase and a decrease in G2/M phase”. Also, the “Body weight of nude mice during treatment” value in data set [3] is given as “notable decrease in body weight”. Besides, in data set [3] (DDP-INJ 3.5 mg/kg i.p., as the number of administrations increased), the “Mortality of nude mice” value is “some mice dying”. Moreover, in data set [3], the “Tumor cell infiltration in kidneys and livers (H&E)” value is “absent”. Further, the Total apoptosis rate is 11.57 ± 1.16% in the data set on Hela cells [4] (2.5 μM), 23.73 ± 2.30% with Hela cells [4] (5 μM) and 32.17 ± 3.68% with Hela cells [4] (10 μM).
